Reference: ChEMBL document CHEMBL4118105, “High-Affinity Peptidomimetic Inhibitors of the DCN1-UBC12 Protein-Protein Interaction” (J Med Chem, 2018)
In brackets after ≈: the same amount, converted by molar mass. Blank lines part the entries; values can stand above or below the compound they belong to. Activity calls are given as the source filed them. The calls are words filed in the database; no cut-off is given here.

Tests used:
DCN1-like protein 1 [1] = molecular target: T1, DCN1-like protein 1 (Homo sapiens, UniProt Q96GG9); assay: Binding affinity to biotin labeled recombinant N-terminal His6-tagged human DCN1 (58 to 259 residues) expressed in Escherichia coli Rosetta2 cells assessed as dissociation rate constant by biolayer interferometry analysis
In short: (§1)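 Biotinylated DCN1 (1:1 molar biotin reagent, 4 °C 2 h, dialysed) loaded on super streptavidin sensors from 10 μg/mL to 11−12 nm response; blocked streptavidin sensors as reference. Run at 30 °C, 1000 rpm, in PBS with 0.1% BSA, 0.01% Tween-20, 2% DMSO; 10 min baseline wash. kon/koff from 1:1 binding model fits; two independent experiments.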
Target sequence in this assay (Q96GG9 whole entry, looked up, the tested form may be a part): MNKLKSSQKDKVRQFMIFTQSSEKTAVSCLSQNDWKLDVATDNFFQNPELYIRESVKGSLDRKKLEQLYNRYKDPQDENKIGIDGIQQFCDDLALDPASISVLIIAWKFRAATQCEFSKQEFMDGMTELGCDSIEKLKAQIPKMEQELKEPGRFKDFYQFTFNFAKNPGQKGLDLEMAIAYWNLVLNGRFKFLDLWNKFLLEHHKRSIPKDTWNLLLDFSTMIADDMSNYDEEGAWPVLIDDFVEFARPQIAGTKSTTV

DCN1-like protein 1 [2] = molecular target: T1, DCN1-like protein 1; assay: Inhibition of DCN1-mediated CUL5 neddylation in human H2170 cells at 0.1 to 10 uM after 16 hrs by Western blot analysis; assay type: cell-based
In short: (§2)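 H2170 cells exposed to compound for 16 h, then lysed in Triton X-100 or RIPA buffer with phosphatase inhibitors. Neddylated and unneddylated cullins, NRF2 and CDT1 read by Western blot on whole-cell lysate, with GAPDH as loading control.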
Target sequence in this assay (Q96GG9 whole entry, looked up, the tested form may be a part): as above

DCN1-like protein 1 [3] = molecular target: T1, DCN1-like protein 1; assay: Inhibition of DCN1-mediated CUL4A neddylation in human H2170 cells at 0.1 to 10 uM after 16 hrs by Western blot analysis; assay type: cell-based; in short: as §2
Target sequence in this assay (Q96GG9 whole entry, looked up, the tested form may be a part): as above

[4] = Equilibrium aqueous solubility of the compound in phosphate buffer of pH 7.4 after 24 hrs by shake-flask method; assay type: physicochemical
In short: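 Excess solid was suspended in phosphate buffer pH 7.4, sonicated 30 min, then shaken 24 h at room temperature. Suspensions were centrifuged at 15 000 rpm for 15 min and filtered through 0.45 μm membranes. The saturated concentration was read by UV at each compound's absorption maximum, found by spectrum scan.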

DCN1-like protein 1 [5] = molecular target: T1, DCN1-like protein 1; assay: Inhibition of DCN1-mediated CUL1 neddylation in human H2170 cells at 10 uM after 16 hrs by Western blot analysis; assay type: cell-based; in short: as §2
Target sequence in this assay (Q96GG9 whole entry, looked up, the tested form may be a part): as above

DCN1-like protein 1 [6] = molecular target: T1, DCN1-like protein 1; assay: Stabilization of DCN1 in human H2170 cells incubated for 1 hr by cellular thermal shift assay; assay type: cell-based
In short: (§3)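 H2170 cells (5 × 10^5 per sample) given compound or DMSO for 1 h, washed three times in PBS, resuspended in PBS with protease inhibitor, and heated at 53 °C for 3 min. Three liquid-nitrogen freeze/thaw-on-ice cycles followed. DCN1 in the supernatant read by Western blot, with GAPDH as loading control.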
Target sequence in this assay (Q96GG9 whole entry, looked up, the tested form may be a part): as above

DCN1-like protein 1 [7] = molecular target: T1, DCN1-like protein 1; assay: Inhibition of DCN1-mediated CUL3 neddylation in human SK-MES-1 cells up to 10 uM after 16 hrs by Western blot analysis; assay type: cell-based
Target sequence in this assay (Q96GG9 whole entry, looked up, the tested form may be a part): as above

DCN1-like protein 1 [8] = molecular target: T1, DCN1-like protein 1; assay: Inhibition of DCN1 interaction with UBC12 protein in human H2170 cell lysate after 24 hrs by immunoprecipitation assay
In short: (§4)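 Endogenous DCN1 pulled down from precleared lysates of treated cells with DCN1 antibody for 3 h, then protein A&G beads at 4 °C overnight with rotation. Beads washed three times in lysis buffer, complexes resolved by SDS−PAGE and immunoblotted.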

DCN1-like protein 1 [9] = molecular target: T1, DCN1-like protein 1; assay: Inhibition of DCN1-mediated CUL3 neddylation in human H2170 cells after 16 hrs by Western blot analysis; assay type: cell-based; in short: as §2
DCN1-like protein 1 [10] = molecular target: T1, DCN1-like protein 1; assay: Binding affinity to biotin labeled recombinant N-terminal His6-tagged human DCN1 (58 to 259 residues) expressed in Escherichia coli Rosetta2 cells assessed as association rate constant by biolayer interferometry analysis; in short: as §1
NCI-H2170 [11] = assay: Effect on DCN1 levels in human NCI-H2170 cells at 5 to 10 uM after 24 hrs by Western blot analysis; assay type: functional, cell-based
NCI-H2170 [12] = assay: Effect on UBC12 levels in human NCI-H2170 cells at 5 to 10 uM after 24 hrs by Western blot analysis; assay type: functional, cell-based
DCN1-like protein 1 [13] = molecular target: T1, DCN1-like protein 1; assay: Inhibition of DCN1-mediated CUL2 neddylation in human H2170 cells at 0.1 to 10 uM after 16 hrs by Western blot analysis; assay type: cell-based; in short: as §2
DCN1-like protein 1 [14] = molecular target: T1, DCN1-like protein 1; assay: Inhibition of DCN1-mediated CUL4B neddylation in human H2170 cells at 0.1 to 10 uM after 16 hrs by Western blot analysis; assay type: cell-based; in short: as §2
DCN1-like protein 1 [15] = molecular target: T1, DCN1-like protein 1; assay: Inhibition of DCN1-mediated CUL3 neddylation in human H2170 cells assessed as increase in NRF2 level at 0.1 to 10 uM after 16 hrs by Western blot analysis; assay type: cell-based; in short: as §2
DCN1-like protein 1 [16] = molecular target: T1, DCN1-like protein 1; assay: Binding affinity to biotin labeled recombinant N-terminal His6-tagged human DCN1 (58 to 259 residues) expressed in Escherichia coli Rosetta2 cells by biolayer interferometry analysis
In short: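 Recombinant human DCN1 (58–259) was biotinylated at a 1:1 molar ratio in PBS for 2 h at 4 °C, dialyzed, then loaded on super streptavidin sensors from a 10 μg/mL solution. Blocked streptavidin sensors served as reference.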
Target sequence in this assay (Q96GG9 whole entry, the tested form may be a part): as the sequence (Q96GG9 whole entry, looked up, the tested form may be a part) above

DCN1-like protein 1 [17] = molecular target: T1, DCN1-like protein 1; assay: Inhibition of DCN1-mediated CUL4A neddylation in human H2170 cells assessed as increase in CDT1 level at 0.1 to 10 uM after 16 hrs by Western blot analysis; assay type: cell-based; in short: as §2
DCN1-like protein 1 [18] = molecular target: T1, DCN1-like protein 1; assay: Inhibition of DCN1-mediated CUL3 neddylation in human H2170 cells assessed as increase in NRF2 level at 10 uM after 16 hrs by Western blot analysis; assay type: cell-based; in short: as §2
DCN1-like protein 1 [19] = molecular target: T1, DCN1-like protein 1; assay: Inhibition of DCN1-mediated CUL4A neddylation in human SK-MES-1 cells at 10 uM after 16 hrs by Western blot analysis; assay type: cell-based
DCN1-like protein 1 [20] = molecular target: T1, DCN1-like protein 1; assay: Inhibition of DCN1-mediated CUL2 neddylation in human SK-MES-1 cells at 10 uM after 16 hrs by Western blot analysis; assay type: cell-based
DCN1-like protein 1 [21] = molecular target: T1, DCN1-like protein 1; assay: Inhibition of DCN1-mediated CUL4A neddylation in human H2170 cells at 10 uM after 16 hrs by Western blot analysis; assay type: cell-based; in short: as §2
DCN1-like protein 1 [22] = molecular target: T1, DCN1-like protein 1; assay: Inhibition of DCN1-mediated CUL4B neddylation in human SK-MES-1 cells at 10 uM after 16 hrs by Western blot analysis; assay type: cell-based
DCN1-like protein 1 [23] = molecular target: T1, DCN1-like protein 1; assay: Inhibition of DCN1-mediated CUL3 neddylation in human H2170 cells at 10 uM after 16 hrs by Western blot analysis; assay type: cell-based; in short: as §2
DCN1-like protein 1 [24] = molecular target: T1, DCN1-like protein 1; assay: Inhibition of DCN1 interaction with UBC12 protein in human H2170 cell lysate at 20 uM after 3 hrs by immunoprecipitation assay; in short: as §4
DCN1-like protein 1 [25] = molecular target: T1, DCN1-like protein 1; assay: Inhibition of DCN1-mediated CUL1 neddylation in human SK-MES-1 cells at 10 uM after 16 hrs by Western blot analysis; assay type: cell-based
DCN1-like protein 1 [26] = molecular target: T1, DCN1-like protein 1; assay: Inhibition of DCN1-mediated CUL2 neddylation in human H2170 cells at 10 uM after 16 hrs by Western blot analysis; assay type: cell-based; in short: as §2
DCN1-like protein 1 [27] = molecular target: T1, DCN1-like protein 1; assay: Stabilization of DCN1 in human H2170 cells at 10 uM incubated for 1 hr by cellular thermal shift assay; assay type: cell-based; in short: as §3
DCN1-like protein 1 [28] = molecular target: T1, DCN1-like protein 1; assay: Inhibition of DCN1-mediated CUL5 neddylation in human SK-MES-1 cells at 10 uM after 16 hrs by Western blot analysis; assay type: cell-based
DCN1-like protein 1 [29] = molecular target: T1, DCN1-like protein 1; assay: Inhibition of DCN1-mediated CUL4B neddylation in human H2170 cells at 10 uM after 16 hrs by Western blot analysis; assay type: cell-based; in short: as §2
DCN1-like protein 1 [30] = molecular target: T1, DCN1-like protein 1; assay: Inhibition of DCN1-mediated CUL5 neddylation in human H2170 cells at 10 uM after 16 hrs by Western blot analysis; assay type: cell-based; in short: as §2
DCN1-like protein 1 [31] = molecular target: T1, DCN1-like protein 1; assay: Inhibition of DCN1-mediated CUL3 neddylation in human SK-MES-1 cells at 10 uM after 16 hrs by Western blot analysis; assay type: cell-based

- K (DCN1-like protein 1 [1]): 2 ×10⁻³ /s
- inhibition (DCN1-like protein 1 [2]): inactive
- inhibition (DCN1-like protein 1 [3]): inactive
- solubility thermodynamic at 24 h [4]: 54 µM (≈ 38.5 µg/mL)
- inhibition (DCN1-like protein 1 [5]): Active
- Activity (DCN1-like protein 1 [6]): Dose-dependent effect
- inhibition (DCN1-like protein 1 [7]): Active
- inhibition (DCN1-like protein 1 [8]): Dose-dependent effect
- inhibition (DCN1-like protein 1 [9]): Dose-dependent effect
- K (DCN1-like protein 1 [10]): 2.9 ×10⁵ /M/s
- inhibition (DCN1-like protein 1 [13]): inactive
- inhibition (DCN1-like protein 1 [14]): inactive
- inhibition (DCN1-like protein 1 [15]): Active
- Kd (DCN1-like protein 1 [16]): 6.7 nM
- inhibition (DCN1-like protein 1 [17]): inactive
SMILES: CCC(=O)N[C@@H](Cc1nc2ccc(Cl)cc2s1)C(=O)N[C@H](C(=O)N[C@@H](CCCCN)C(=O)N[C@@H]1CCOc2ccccc21)C1CCOCC1
- Activity (NCI-H2170 [11]): inactive
- Activity (NCI-H2170 [12]): inactive

- K (DCN1-like protein 1 [1]): 2.6 ×10⁻³ /s
- inhibition (DCN1-like protein 1 [18]): inactive
- inhibition (DCN1-like protein 1 [5]): inactive
- inhibition (DCN1-like protein 1 [19]): inactive
- inhibition (DCN1-like protein 1 [20]): inactive
- inhibition (DCN1-like protein 1 [21]): inactive
- inhibition (DCN1-like protein 1 [22]): inactive
- inhibition (DCN1-like protein 1 [23]): inactive
- inhibition (DCN1-like protein 1 [24]): inactive
- K (DCN1-like protein 1 [10]): 2.4 ×10³ /M/s
- inhibition (DCN1-like protein 1 [25]): inactive
- inhibition (DCN1-like protein 1 [26]): inactive
- Activity (DCN1-like protein 1 [27]): inactive
- inhibition (DCN1-like protein 1 [28]): inactive
- inhibition (DCN1-like protein 1 [29]): inactive
- Kd (DCN1-like protein 1 [16]): 1470 nM
- inhibition (DCN1-like protein 1 [30]): inactive
- inhibition (DCN1-like protein 1 [31]): inactive
SMILES: CCC(=O)N[C@@H](Cc1nc2ccc(Cl)cc2s1)C(=O)N[C@H](C(=O)N[C@@H](CCCCN)C(=O)N[C@@H]1CCOc2ccccc21)C1CCNCC1
